MrgX1 agonist: agonists of human MrgX1 receptor, primary screen, HEK293 cells, Fluo-4 calcium flux. Mas-related G-protein coupled receptor member X1 (Homo sapiens), Q96LB2. Fluo-4 calcium fluorescence, agonist mode; hits give high values. B-score at 10 µM. hit rate 0.44% among 310,000;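 active means calcium response B-score plate-corrected fluorescence ratio at least 3 library SD, with starting fluorescence B-score inside 5 SD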
Target sequence (Q96LB2 whole entry, looked up): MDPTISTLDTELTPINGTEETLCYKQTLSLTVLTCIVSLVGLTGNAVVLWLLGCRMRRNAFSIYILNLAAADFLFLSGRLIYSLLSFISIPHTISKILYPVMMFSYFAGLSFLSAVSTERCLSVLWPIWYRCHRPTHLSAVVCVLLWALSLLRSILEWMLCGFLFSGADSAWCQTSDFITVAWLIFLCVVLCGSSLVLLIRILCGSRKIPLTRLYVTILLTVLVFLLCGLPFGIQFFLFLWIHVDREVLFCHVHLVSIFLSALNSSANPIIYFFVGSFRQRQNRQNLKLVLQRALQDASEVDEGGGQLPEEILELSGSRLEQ
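Test system: Stable human MrgX1 HEK293 cell line | Schedule: Overnight plating before 1 h dye loading | Read-out basis: Baseline-normalised fluorescence change ratio, B-scored | Detection: Kinetic calcium dye fluorescence, Fluo-4 NW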
RGS4 inh: RGS4 inhibitors, primary screen, cell-based, HEK293 M3R inducible RGS4, calcium flux; Fluo-4 calcium flux; hits give high values; triggered by carbachol at its EC20; B-score at 10 µM; hit rate 0.45% among 310,000;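 active means B-score, a plate-corrected calcium signal, over three deviations above library mean, with baseline fluorescence within five deviations of library mean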;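 further: RGS4 expression induced by doxycycline in cells with stable M3 receptor; B-score is computed from the integrated fluorescence ratio over baseline after carbachol; higher B-score means a larger calcium signal and so more RGS4 inhibition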
Target sequence (P49798 whole entry, looked up): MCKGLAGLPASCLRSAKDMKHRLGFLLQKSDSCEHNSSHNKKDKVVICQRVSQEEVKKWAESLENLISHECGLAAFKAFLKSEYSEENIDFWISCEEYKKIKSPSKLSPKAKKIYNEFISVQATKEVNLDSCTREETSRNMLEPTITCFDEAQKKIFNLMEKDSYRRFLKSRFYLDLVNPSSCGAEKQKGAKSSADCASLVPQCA
MrgX1 antag: antagonists of human MrgX1 receptor, primary screen, HEK293 cells, Fluo-4 calcium flux. BAM8-22 antagonism; hits give low values. B-score at 10 µM. hit rate 1.3% among 310,000. AID 588676, 2011;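 active means calcium-response B-score plate-corrected more than 3 library SD below zero, starting fluorescence within 5 deviations, no agonist response on first addition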;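 further: peak minus trough fluorescence over baseline after final BAM8-22 challenge near maximal dose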
RGS4 pot: RGS4 potentiators or activators, primary screen, cell-based, HEK293 M3R inducible RGS4, calcium flux | carbachol calcium flux Fluo4; hits give low values | B-score at 10 µM | hit rate 0.92% among 310,000 | AID 463111, 2010;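 active means B-score of the integrated calcium signal more than 4 SD below the library mean, with starting fluorescence not abnormally high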;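 further: negative B-score means reduced calcium response which marks RGS4 activation or potentiation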
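Material: M3R-expressing HEK293 line, RGS4 induced by doxycycline | Schedule: Overnight RGS4 induction, 30 min dye load 37 °C, 20 min compound RT | Measured by: Fluo4 fluorescence kinetic imaging of calcium | Read-out: Integrated calcium ratio converted to B score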
MrgX1 allo act: positive allosteric modulators of MrgX1, primary screen, HEK293 cells, Fluo-4 calcium flux; Mas-related G-protein coupled receptor member X1 (Homo sapiens), Q96LB2; B-score at 10 µM; FDSS; hits give high values; hit rate 0.63% among 310,000;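 active means plate-corrected calcium response at least 3 library SD above typical, normal starting fluorescence, not activating the receptor alone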;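 further: compound read alongside a low EC10 to EC30 dose of BAM8-22 agonist; peak minus trough fluorescence over baseline measured at the second addition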
MrgX1 ag reconf: MrgX1 receptor agonists, duplicate retest, confirmation, HEK293 cells, Fluo-4 calcium flux; shares compounds with MrgX1 agonist; Fluo-4 calcium fluorescence, FDSS; activation, % at 10 µM; hit rate 78% among 600;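 active means calcium signal rise, corrected for plate position, at least 3 library SD high, with starting brightness within 5 such deviations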
HEK293 Ca flux: nonspecific calcium signal in parental HEK293, confirmation, counter-screen for MrgX1 antagonist project, parental HEK293 cells, Fluo-4 calcium flux; shares compounds with MrgX1 antag; Fluo-4 calcium fluorescence, FDSS; fluorescence ratio F(max-min)/F0 at 10 µM; hit rate 2% among 4,000;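 active means duplicate-averaged calcium fluorescence ratio at least three times the standard deviation of buffer wells, a nonspecific response in parental cells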
HEK293 Ca counter: calcium response in parental HEK293 cells, primary screen, counter-screen for MrgX1 allosteric activator project, cell-based, Fluo-4 calcium flux, duplicate. shares compounds with MrgX1 antag. Fluo-4 fluorescence ratio; hits give high values. fluorescence ratio F(max-min)/F0 at 10 µM. hit rate 0.4% among 4,000;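 active means calcium fluorescence ratio, averaged over duplicates, at least 3 SD of the buffer-well ratio, meaning a nonspecific response in receptor-free cells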;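 further: untransfected parental HEK293 lacking MrgX1 used as counterscreen for MrgX1 allosteric activators; fluorescence change taken during the second addition on a kinetic imager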
HEK293 Ca cntr2: calcium response in parental HEK293 cells, primary screen, counter-screen for MrgX1 agonist project, cell-based, Fluo-4 calcium flux, duplicate, agonist mode. shares compounds with MrgX1 antag. Fluo-4 calcium fluorescence (FDSS); hits give high values. fluorescence ratio F(max-min)/F0 at 10 µM. hit rate 8.7% among 4,000. AID 624115, 2012;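 active means calcium fluorescence ratio at least three times the spread of buffer wells, meaning a non-specific response in parental cells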
Each line names hits and unclear results; the compound was inactive in the other large screens (follow-up assays come after a bar, where shown). In the library only some 3.5% were active in any assay of this set; here they are far more common.

COc1ccccc1N1CCN(Cc2nc(-c3ccc(F)cc3)oc2C)CC1	none
O=C1Nc2ccccc2C1=Nc1ccc(Br)cc1	none
COc1ccccc1C1CC(c2c(-c3ccccc3)c3cc(Cl)ccc3[nH]c2=O)=NN1S(C)(=O)=O (stereo not drawn)	none (no result: RGS4 inh, RGS4 pot)
O=C1N=C(N2CCOCC2)S/C1=C/c1ccc(-c2ccccc2Cl)o1	none
Nc1ncnc2c1ncn2C1OC(C(=O)NC2CC2)C(O)C1O (stereo not drawn)	MrgX1 agonist 30 (no result: RGS4 inh, RGS4 pot) | MrgX1 ag reconf 100% | HEK293 Ca flux inactive | HEK293 Ca counter inactive | HEK293 Ca cntr2 inactive
CCOC(=O)c1ccc(NC(=S)NCCc2ccc(OC)c(OC)c2)cc1	MrgX1 agonist 36 | MrgX1 ag reconf inactive | HEK293 Ca flux inactive | HEK293 Ca counter inactive | HEK293 Ca cntr2 inactive
S=c1[nH]nc(Cc2noc3ccccc23)n1-c1ccccc1	none
N#Cc1ccc(-c2ccccc2)nc1SCCN1CCOCC1	MrgX1 agonist 28 | MrgX1 ag reconf 171% | HEK293 Ca flux inactive | HEK293 Ca counter inactive | HEK293 Ca cntr2 inactive
Cc1ccc(N(CN2C(=O)c3ccccc3C2=O)C(=O)c2ccc([N+](=O)[O-])cc2[N+](=O)[O-])cc1	none
CCCc1ccc(C(=O)NC(=O)c2ccccc2O)cc1	MrgX1 agonist 61 | MrgX1 ag reconf 187% | HEK293 Ca flux inactive | HEK293 Ca counter inactive | HEK293 Ca cntr2 64
COc1ccc(C)cc1N(CC(=O)N1CCCCCC1)S(=O)(=O)c1ccc(C)cc1	MrgX1 agonist 37 | MrgX1 ag reconf 198% | HEK293 Ca flux inactive | HEK293 Ca counter inactive | HEK293 Ca cntr2 inactive
CCc1nnc(NS(=O)(=O)c2ccc(Nc3ccc([N+](=O)[O-])c4nonc34)cc2)s1	none
COCCN(C(=O)COC(=O)COc1ccc(Cl)c(C)c1)c1c(N)n(Cc2ccccc2)c(=O)[nH]c1=O	none
O=C(Cc1ccc(Cl)cc1Cl)OCC(=O)N1CCN(C(=O)c2ccco2)CC1	MrgX1 agonist 29 | MrgX1 ag reconf inactive | HEK293 Ca flux inactive | HEK293 Ca counter inactive | HEK293 Ca cntr2 inactive
O=C(/C=C1\SC(=O)N(CC(=O)Nc2ccc(Cl)cc2)C1=O)Nc1ccc(F)cc1	none
COc1ccc(C(=O)c2no[n+]([O-])c2C(=O)c2ccc(OC)cc2)cc1	MrgX1 agonist 67 | MrgX1 ag reconf 186% | HEK293 Ca flux inactive | HEK293 Ca counter inactive | HEK293 Ca cntr2 57
Cc1ccccc1-n1sc2cc(F)ccc2c1=O	MrgX1 agonist 40 (no result: RGS4 inh, RGS4 pot) | MrgX1 ag reconf 303% | HEK293 Ca flux inactive | HEK293 Ca counter inactive | HEK293 Ca cntr2 66
COc1ccc(/C=C/C(=O)NCCc2ccc(OC)c(OC)c2)cc1	none
O=S(=O)(c1ccc(NC(=S)NN=C2CCCCC2)cc1)N1CCOCC1	none
Cc1cc(=O)oc2ccc(OCC(=O)N3CCC(C)CC3)cc12	MrgX1 agonist 27.8 | MrgX1 ag reconf 215.3% | HEK293 Ca flux inactive | HEK293 Ca counter inactive | HEK293 Ca cntr2 inactive
COC(=O)Cn1c(=O)c2c(n(Cc3ccccc3)c1=O)N/C(=C/c1ccc(Br)cc1)C2=O	MrgX1 agonist 45 | MrgX1 ag reconf 383% | HEK293 Ca flux inactive | HEK293 Ca counter inactive | HEK293 Ca cntr2 72
COC(=O)C1=C(C)N(C)C(C)=C(C(=O)OC)C1c1ccncc1	none
CCOC(=O)c1cnc(Nc2nc3ccccc3o2)nc1CSC(=S)N(CC)CC	none
